MBD2 DNA inh – inhibitors of MBD2 binding to methylated DNA, primary screen, biochemical, TR-FRET, DNA-binding domain, human; Methyl-CpG-binding domain protein 2 (Homo sapiens), Q9UBB5; MBD2 binding to methylated oligonucleotide; inhibition, % at 4.4 µM; hit rate 0.31% among 370,000; AID 686964, 2013; in the data active means inhibition above about 13%
SUMO1-SIM PPI – modulators of SUMO1 protein-protein interactions, primary screen, biochemical, uHTS; hit rate 0.33% among 360,000; inhibition, % at 20 µM; Small ubiquitin-related modifier 1 (Homo sapiens), P63165; SUMO1 binding to a labelled peptide, TR-FRET, 1 h; in the data active means inhibition above about 37%
DNMT1 block – human DNMT1 methyltransferase inhibitors, primary screen, biochemical, molecular beacon, fluorescence, HinP1I cleavage, uHTS; AID 588458, 2011; DNA (cytosine-5)-methyltransferase 1 (Homo sapiens), P26358; hit rate 0.83% among 360,000; inhibition (reported as % activation of signal), % at 10 µM; in the data active means inhibition above about 50%
NS3 helicase inh – inhibitors of HCV NS3 helicase, primary screen, biochemical, Cy5 molecular beacon fluorescence. inhibition, % at 10.9 µM. NS3 helicase DNA unwinding. AID 1800, 2009. Hepatitis C virus NS3 helicase. hit rate 0.56% among 290,000;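 active means inhibition above the mean of all tested compounds plus 3 SD, set per campaign, cut at about 35% in these data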;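 further: 0% = DMSO wells and 100% = thioflavine S control wells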
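test system = hepatitis C virus NS3 helicase domain fragment enzyme | reagent = annealed dual-labelled DNA beacon duplex, ATP-started | times = 1 h at 25 °C | detection = Cy5 fluorescence, 0 and 60 min reads | read-out basis = percent inhibition from t60/t0 fluorescence ratio | control set = DMSO and thioflavine S | replication = one well per compound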
Pemphigus Ab inh – inhibitors of pemphigus antibody binding to DSG3, primary screen, biochemical, bead-based, flow cytometry, scFv-GFP; hit rate 0.48% among 310,000; binding (percent of control), % at 10 µM; DSG3-coupled beads, scFv-anti-DSG3-GFP binding; active compounds read low;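 active means binding more than 3 SD below its plate's average and above zero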;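 further: hits lower antibody fragment binding to DSG3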
UHRF1 binding – UHRF1 methylated DNA binding inhibitors, primary screen, counter-screen for MBD2 inhibitor project, biochemical, TR-FRET, human UHRF1, single concentration | E3 ubiquitin-protein ligase UHRF1 (Homo sapiens), Q96T88 | UHRF1 binding to methylated oligo | inhibition, % at 4.4 µM | hit rate 0.75% among 370,000 | AID 687016, 2013; in the data active means inhibition above about 21%;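 further: UHRF1 SRA domain binding a hemimethylated CpG hairpin DNA probe; 0% = median of test compound wells and 100% = reference inhibitor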
Beacon interf DR – spectral interference with molecular beacon fluorescence, dose response, artefact control for DNMT1 inhibitor project, biochemical, fluorescent molecular beacon; IC50, µM; spectral interference counter-screen; shares compounds with DNMT1 block; 200 tested, under 10 active; call rule not given here
DNMT1 inh conf – DNMT1 methyltransferase inhibitor retest, confirmation, biochemical, molecular beacon, fluorescence, single concentration; shares compounds with DNMT1 block; DNMT1 molecular beacon HinP1I cleavage; inhibition, % at 10 µM; hit rate 8% among 2,300; AID 602385, 2012;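 active means average inhibition of at least 30% in the single-concentration confirmation test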
Beacon interf – shows spectral interference in the DNMT1 beacon assay; AID 602387; DNMT1 molecular beacon spectral interference counterscreen, fluorescence 485/520; activation (fluorescence interference), % at 10 µM; hit rate 1% among 2,300; shares compounds with DNMT1 block;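 active means activation of at least 30% at 10 µM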;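 further: DNMT1 catalytic domain with a HinP1I cleavage step and a FAM/dabcyl DNA beacon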
* marks the source's active call; other numbers are inactive results; . = no result given. Rows were chosen to be rich in hits. Some 2.5% of all compounds tested hit in one or more screens of this group.

SMILES	MBD2 DNA inh	SUMO1-SIM PPI	DNMT1 block	NS3 helicase inh	Pemphigus Ab inh	UHRF1 binding	DNMT1 inh conf	Beacon interf	others
COc1cccc2cc(-c3cc(=O)oc4ccc(OCC(C)=O)cc34)oc12	-4	-26	-7	-2	88	1	.	.
CCOc1ccccc1C(O)C1=CC(=O)c2ccccc2C1=O (stereo not drawn)	5	9	96*	.	89	6	11	-3
CCC1(c2ccccc2)NC(=O)N(CC(=O)Nc2cc(S(=O)(=O)N3CCCCC3)ccc2N(C)C)C1=O (stereo not drawn)	-9	2	0	.	98	-5	.	.
CN(C)c1ccc(S(=O)(=O)N(C)C)cc1[N+](=O)[O-]	-6	-17	-2	4	103	-4	.	.
Cc1c(Cl)cccc1NC(=S)N1CCN(c2ccccn2)CC1	-7	-2	6	-2	98	2	.	.
Cc1ccc(NC(=O)CC2C(=O)N(Cc3ccccc3)C(=S)N2NC(=O)c2ccccc2)c(C)c1 (stereo not drawn)	2	0	81*	6	81	0	6	10
Nc1c(N(CCC2=CCCCC2)C(=O)COc2ccc(F)cc2Cl)c(=O)[nH]c(=O)n1Cc1ccccc1	0	2	54*	.	98	-2	2	2
COCCNC(=O)CN(C(=O)Cn1nnc2ccccc21)c1ccccc1C	2	-4	2	3	97	2	.	.
COc1ccc(-c2nnc(NC(=O)c3cccs3)s2)c(OC)c1	0	13	80*	29	93	1	2	-4
O=C(CCN1C(=O)/C(=C/c2ccco2)SC1=S)Nc1ccc(C(=O)O)c(O)c1	21*	47*	81*	12	89	62*	4	0
O=C(CSc1nc2ccccc2c2nc3ccccc3n12)NCc1ccco1	4	6	71*	-6	94	-5	15	1
Cc1ccc(-c2nn(CCC(=O)NN3CCOCC3)c(=O)c3ccccc23)cc1	-4	-1	-2	1	107	0	.	.
COCCNC(=O)CN(c1ccc(C)cc1)S(=O)(=O)c1ccccc1	2	8	3	4	101	1	.	.
COc1ccc2sc3c(=O)[nH]c4ccccc4c3c2c1	0	7	58*	0	85	-4	5	4
CCN(CC)S(=O)(=O)c1ccc(-c2nnc(SCC(=O)N3CCc4ccccc43)o2)cc1	-5	-5	54*	.	95	-3	1	-2
N#CCC(=N)N1CCN(c2cccc(Cl)c2)CC1	2	0	-5	-9	103	-1	.	.
Cc1cc(C)c(C#N)c(SCC(=O)NC2CC2)n1	2	2	2	2	86	-1	.	.
Cc1cc(/C=C(/C#N)c2nc3ccccc3[nH]2)c(C)n1-c1cc(C(=O)O)cc(C(=O)O)c1	1	28	77*	14	100	23*	8	-2
S=C(NNc1cccc(Cl)c1)NC1CCCCC1	0	0	-1	0	90	7	.	.

Screening results (PubChem BioAssay)
